One block for each compound: values may come before it. *1 amine or outer side, *2 acyl side, *3 side chain or, on linkers, in order; H or OH if unused. Where a SMILES comes first, the peptide text is derived from it. Bridges are numbered along the chain shown (N, C = ends). Roman numbers before positions name the chains, in order. [ ]: non-standard residue; d: D form. ξ: configuration not given here. X1 = CC(=O)N[C@@H](CSCc1cc(C[*:1])cc(C[*:2])c1)C(=O)O; TBMB = c1c(C[*:1])cc(C[*:3])cc1C[*:2]; hArg = N=C(N)NCCCC[C@H](N)C(=O)O; ξAze = O=C(O)C1CCN1
Experiments:
[1] = Inhibition of rabbit plasma kallikrein using fluorogenic H-Pro-Phe-Arg-AMC peptide as substrate preincubated for 15 mins followed by substrate addition measured by fluorescence-based assay; design: species or system Oryctolagus cuniculus; settings: read-out: Ki(app)
Procedure, shortened: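 Assays ran at 25 °C in 50 mM Tris-HCl, 250 mM NaCl, 1.5 μM BSA, pH 7.5. PKal (nominal 1–2 nM) was preincubated 15 min with serially diluted peptide. […] Human PKal was purified from plasma; rat PKal was made in-house or bought; other species were purified in-house from kaolin-activated plasma.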

Plasma kallikrein [2] = target: Plasma kallikrein (Rattus norvegicus, UniProt P14272); test: Inhibition of recombinant Sprague-Dawley rat plasma kallikrein using fluorogenic H-Pro-Phe-Arg-AMC peptide as substrate preincubated for 15 mins followed by substrate addition measured by fluorescence-based assay; settings: read-out: Ki(app)
(UniProt A0A8D1M4K5) = test: Inhibition of pig plasma kallikrein using fluorogenic H-Pro-Phe-Arg-AMC peptide as substrate preincubated for 15 mins followed by substrate addition measured by fluorescence-based assay; design: species or system Sus scrofa; settings: read-out: Ki(app)
Plasma kallikrein [3] = target: Plasma kallikrein (Homo sapiens, UniProt P03952); test: Inhibition of human plasma kallikrein using fluorogenic H-Pro-Phe-Arg-AMC peptide as substrate preincubated for 15 mins followed by substrate addition measured by fluorescence-based assay; settings: read-out: Ki(app)
Plasma [4] = test: (§1) Drug level in human plasma treated with (3S,6S,9R,12S,15S,18S,21S,24S,27R)-15-((1H-imidazol-5-yl)methyl)-1-((S)-1-((S)-2-((S)-2-((R)-2-acetamido-3-mercaptopropanamido)-3-hydroxypropanamido)-3-(1H-indol-3-yl)propanoyl)pyrrolidin-2-yl)-18-(3-amino-3-oxopropyl)-21-(carboxymethyl)-6-(3-guanidinopropyl)-12,24-diisobutyl-9,27-bis(mercaptomethyl)-3-methyl-1,4,7,10,13,16,19,22,25-nonaoxo-2,5,8,11,14,17,20,23,26-nonaazaoctacosan-28-oic acid at 50 uM after 18 hrs by MALDI-TOF analysis; type: ADME, cell-free
Procedure, shortened: (§2)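 Peptide from a 1 mM DMSO stock was diluted to 50 μM in citrated mouse, rat or human plasma and incubated at 37 °C for up to 2 days. Samples taken at time points were quenched in 1:1 acetonitrile/methanol and centrifuged. The supernatant was mixed with ammonium bicarbonate in acetonitrile/water, and parent peptide and metabolites were detected by MALDI-TOF.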

[5] = Aqueous solubility of the compound in buffer; type: physicochemical
Plasma [6] = test: as §1, with “rat” for “human”; type: ADME, cell-free; procedure, shortened: as §2

Sequence of Plasma kallikrein (Homo sapiens, UniProt P03952) (P03952 20-390 limits assumed): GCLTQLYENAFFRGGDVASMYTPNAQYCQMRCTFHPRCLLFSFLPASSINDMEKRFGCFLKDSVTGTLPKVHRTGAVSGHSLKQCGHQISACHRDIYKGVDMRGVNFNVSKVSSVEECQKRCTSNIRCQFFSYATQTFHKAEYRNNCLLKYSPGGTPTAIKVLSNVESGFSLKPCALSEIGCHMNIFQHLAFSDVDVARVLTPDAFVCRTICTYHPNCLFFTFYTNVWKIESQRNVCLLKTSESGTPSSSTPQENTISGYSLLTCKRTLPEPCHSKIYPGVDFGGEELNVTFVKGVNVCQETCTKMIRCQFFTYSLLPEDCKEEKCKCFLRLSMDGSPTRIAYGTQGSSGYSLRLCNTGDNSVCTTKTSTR
Sequence of Plasma kallikrein (Homo sapiens, UniProt P03952) (P03952 391-638 limits assumed): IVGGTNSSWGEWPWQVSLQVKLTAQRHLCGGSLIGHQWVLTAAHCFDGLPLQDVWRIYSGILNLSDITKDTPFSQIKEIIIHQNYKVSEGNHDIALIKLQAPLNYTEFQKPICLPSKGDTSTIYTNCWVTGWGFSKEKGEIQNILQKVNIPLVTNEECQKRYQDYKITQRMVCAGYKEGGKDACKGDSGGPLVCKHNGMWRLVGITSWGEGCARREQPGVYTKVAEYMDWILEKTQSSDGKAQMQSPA
Sequence of Plasma kallikrein (Rattus norvegicus, UniProt P14272) (P14272 20-390 limits assumed): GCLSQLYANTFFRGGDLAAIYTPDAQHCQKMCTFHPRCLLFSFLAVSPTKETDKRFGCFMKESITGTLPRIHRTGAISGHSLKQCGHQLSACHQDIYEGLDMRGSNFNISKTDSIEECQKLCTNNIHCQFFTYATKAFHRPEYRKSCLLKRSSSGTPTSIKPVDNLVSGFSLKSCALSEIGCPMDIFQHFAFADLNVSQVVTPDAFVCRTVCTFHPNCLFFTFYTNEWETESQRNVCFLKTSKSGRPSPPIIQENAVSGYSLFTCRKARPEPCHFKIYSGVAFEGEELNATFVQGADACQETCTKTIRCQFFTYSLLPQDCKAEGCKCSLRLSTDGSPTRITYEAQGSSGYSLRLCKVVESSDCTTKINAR
Sequence of Plasma kallikrein (Rattus norvegicus, UniProt P14272) (P14272 391-638 limits assumed): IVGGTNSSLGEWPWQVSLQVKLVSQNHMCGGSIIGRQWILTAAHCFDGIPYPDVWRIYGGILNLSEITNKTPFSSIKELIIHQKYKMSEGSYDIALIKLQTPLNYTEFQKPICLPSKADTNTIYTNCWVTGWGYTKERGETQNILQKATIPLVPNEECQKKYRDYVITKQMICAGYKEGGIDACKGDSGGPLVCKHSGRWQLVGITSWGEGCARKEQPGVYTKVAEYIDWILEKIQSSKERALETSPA

Compound: CC(=O)N[C@H]1CSCc2cc3cc(c2)CSC[C@H](NC(=O)[C@H](CCCNC(=N)N)NC(=O)[C@H](Cc2ccc(O)cc2)NC(=O)[C@@H]2CCCN2C(=O)[C@H](Cc2ccccc2)NC(=O)[C@H](CO)NC1=O)C(=O)N[C@@H](CC(C)C)C(=O)N[C@@H](Cc1cnc[nH]1)C(=O)N[C@@H](CCC(N)=O)C(=O)N[C@@H](CC(=O)O)C(=O)N[C@@H](CC(C)C)C(=O)N[C@H](C(=O)O)CSC3 (Ac-CSFPYRCLHQDLC-OH; linker 1-7-13 via TBMB)
- Ki [1]: 84000 pM
- Ki (Plasma kallikrein [2]): 11000 pM
- Ki ((UniProt A0A8D1M4K5)): 22000 pM
- Ki (Plasma kallikrein [3]): 390 pM

Compound: CC[C@H](C)[C@@H]1NC(=O)[C@H](CC(=O)O)NC(=O)[C@@H]2CCCN2C(=O)[C@H](Cc2ccc(O)cc2)NC(=O)[C@H](Cc2ccc(O)cc2)NC(=O)[C@H](C(C)C)NC(=O)[C@@H]2CSCc3cc(cc(c3)CSC[C@@H](C(=O)N[C@@H](C)C(=O)O)NC1=O)CSC[C@H](NC(=O)[C@H](C)N)C(=O)N[C@@H](CC(N)=O)C(=O)N[C@@H](CC(N)=O)C(=O)N[C@@H](Cc1ccccc1)C(=O)N1CCC[C@H]1C(=O)N[C@@H](Cc1ccccc1)C(=O)N[C@@H](CCCNC(=N)N)C(=O)N2 (H-ACNNFPFRCVYYPDICA-OH; linker 2-9-16 via TBMB)
- Ki (Plasma kallikrein [3]): 440 pM

Compound: CC[C@H](C)[C@@H]1NC(=O)[C@H](CC(=O)O)NC(=O)[C@@H]2CCCN2C(=O)[C@H](Cc2ccc(O)cc2)NC(=O)[C@H](Cc2ccc(O)cc2)NC(=O)[C@H](C(C)C)NC(=O)[C@@H]2CSCc3cc(cc(c3)CSC[C@@H](C(=O)N[C@@H](C)C(=O)O)NC1=O)CSC[C@H](NC(=O)[C@H](C)N)C(=O)N[C@@H](CO)C(=O)N[C@@H](Cc1ccccc1)C(=O)N1CCC[C@H]1C(=O)N[C@@H](Cc1ccc(O)cc1)C(=O)N[C@@H](CCCNC(=N)N)C(=O)N2 (H-ACSFPYRCVYYPDICA-OH; linker 2-8-15 via TBMB)
- solubility [5]: Insoluble

Compound: CC(=O)N[C@H]1CSCc2cc3cc(c2)CSC[C@H](NC(=O)[C@H](CCCNC(=N)N)NC(=O)[C@H](C)NC(=O)C2CCN2C(=O)[C@H](Cc2c[nH]c4ccccc24)NC(=O)[C@H](CO)NC1=O)C(=O)N[C@@H](CC(C)C)C(=O)N[C@@H](Cc1cnc[nH]1)C(=O)N[C@@H](CCC(N)=O)C(=O)N[C@@H](CC(=O)O)C(=O)N[C@@H](CC(C)C)C(=O)N[C@H](C(=O)O)CSC3 (stereo partly drawn) (Ac-CSW[ξAze]ARCLHQDLC-OH; linker 1-7-13 via TBMB)
- Ki (Plasma kallikrein [3]): 60 pM

Compound: CC(=O)N[C@H]1CSCc2cc(cc(CSC[C@H](NC(=O)[C@H](CC(C)C)NC(=O)[C@@H](N)CC(=O)O)C(=O)O)c2)CSC[C@@H](C(=O)O)NC(=O)[C@H](CCCNC(=N)N)NC(=O)[C@H](C)NC(=O)[C@@H]2CCCN2C(=O)[C@H](Cc2c[nH]c3ccccc23)NC(=O)[C@H](CO)NC1=O
- Drug metabolism (Plasma [6]): Metabolite_Detected

Compound: CC(=O)N[C@H]1CSCc2cc(CSC[C@H](NC(=O)[C@H](CC(C)C)NC(=O)[C@@H](N)CC(=O)O)C(=O)O)cc(c2)CSC[C@@H](C(=O)N[C@@H](CC(C)C)C(=O)O)NC(=O)[C@H](CCCNC(=N)N)NC(=O)[C@H](C)NC(=O)[C@@H]2CCCN2C(=O)[C@H](Cc2c[nH]c3ccccc23)NC(=O)[C@H](CO)NC1=O
- Drug metabolism (Plasma [6]): Metabolite_Detected

Results, then the compound that gave them:

- Drug metabolism (Plasma [4]): Metabolite_Detected
Compound: CC(=O)N[C@@H](CSCc1cc2cc(c1)CSC[C@H](N)C(=O)N[C@@H](CC(C)C)C(=O)N[C@@H](Cc1cnc[nH]1)C(=O)N[C@@H](CCC(N)=O)C(=O)N[C@@H](CC(=O)O)C(=O)N[C@@H](CC(C)C)C(=O)N[C@H](C(=O)O)CSC2)C(=O)O (H-CLHQDLC-OH; linker 1-7 via X1)

- Ki (Plasma kallikrein [3]): 140 pM
Compound: CC(=O)N[C@H]1CSCc2cc3cc(c2)CSC[C@H](NC(=O)[C@H](CCCCNC(=N)N)NC(=O)[C@H](C)NC(=O)C2CCN2C(=O)[C@H](Cc2c[nH]c4ccccc24)NC(=O)[C@H](CO)NC1=O)C(=O)N[C@@H](CC(C)C)C(=O)N[C@@H](Cc1cnc[nH]1)C(=O)N[C@@H](CCC(N)=O)C(=O)N[C@@H](CC(=O)O)C(=O)N[C@@H](CC(C)C)C(=O)N[C@H](C(=O)O)CSC3 (stereo partly drawn) (Ac-CSW[ξAze]A[hArg]CLHQDLC-OH; linker 1-7-13 via TBMB)

- Drug metabolism (Plasma [4]): Metabolite_Detected
Compound: CC(=O)N[C@@H](CSCc1cc2cc(c1)CSC[C@H](N)C(=O)N[C@@H](CC(C)C)C(=O)N[C@@H](Cc1cnc[nH]1)C(=O)N[C@@H](CCC(N)=O)C(=O)N[C@@H](CC(=O)O)C(=O)N[C@@H](CC(C)C)C(=O)N[C@H](C(=O)O)CSC2)C(=O)N[C@@H](CO)C(=O)N[C@@H](Cc1c[nH]c2ccccc12)C(=O)N1CCC[C@H]1C(=O)N[C@@H](C)C(=O)O (I: H-CLHQDLC-OH / II: Ac-CSWPA-OH; linker I:1-I:7-II:1 via TBMB)

- Drug metabolism (Plasma [6]): Metabolite_Detected
Compound: CC(=O)N[C@H]1CSCc2cc(cc(CSC[C@H](NC(=O)[C@H](CC(C)C)NC(=O)[C@H](CC(=O)O)NC(=O)[C@H](CCC(N)=O)NC(=O)[C@@H](N)Cc3cnc[nH]3)C(=O)O)c2)CSC[C@@H](C(=O)O)NC(=O)[C@H](CCCNC(=N)N)NC(=O)[C@H](C)NC(=O)[C@@H]2CCCN2C(=O)[C@H](Cc2c[nH]c3ccccc23)NC(=O)[C@H](CO)NC1=O (I: Ac-CSWPARC-OH / II: H-HQDLC-OH; linker I:1-I:7-II:5 via TBMB)

- Ki (Plasma kallikrein [3]): 1300 pM
Compound: CC(=O)N[C@H]1CSCc2cc3cc(c2)CSC[C@H](NC(=O)[C@H](CCCNC(=N)N)NC(=O)[C@H](Cc2ccc(O)cc2)NC(=O)[C@@H]2CCCN2C(=O)[C@H](Cc2ccccc2)NC(=O)[C@H](CO)NC1=O)C(=O)N[C@@H](C)CN[C@@H](Cc1cnc[nH]1)C(=O)N[C@@H](CCC(N)=O)C(=O)N[C@@H](CC(=O)O)C(=O)N[C@@H](CC(C)C)C(=O)N[C@H](C(=O)O)CSC3

- Drug metabolism (Plasma [4]): Metabolite_Detected
Compound: CC(=O)N[C@@H](CSCc1cc2cc(c1)CSC[C@H](N)C(=O)N[C@@H](CC(C)C)C(=O)N[C@@H](Cc1cnc[nH]1)C(=O)N[C@@H](CCC(N)=O)C(=O)N[C@@H](CC(=O)O)C(=O)N[C@@H](CC(C)C)C(=O)N[C@H](C(=O)O)CSC2)C(=O)N[C@@H](CO)C(=O)O

- Ki (Plasma kallikrein [2]): 900 pM
- Ki (Plasma kallikrein [3]): 70 pM
Compound: CC(C)C[C@@H]1NC(=O)[C@H](CC(=O)O)NC(=O)[C@H](CCC(N)=O)NC(=O)[C@H](Cc2cnc[nH]2)NC(=O)[C@H](CC(C)C)NC(=O)[C@@H]2CSCc3cc(cc(c3)CSC[C@@H](C(=O)N[C@@H](C)C(=O)O)NC1=O)CSC[C@H](NC(=O)[C@H](C)N)C(=O)N[C@@H](CO)C(=O)N[C@@H](Cc1c[nH]c3ccccc13)C(=O)N1CCC[C@H]1C(=O)N[C@@H](C)C(=O)N[C@@H](CCCNC(=N)N)C(=O)N2 (H-ACSWPARCLHQDLCA-OH; linker 2-8-14 via TBMB)

- Ki (Plasma kallikrein [3]): 210 pM
Compound: CC(=O)N[C@H]1CSCc2cc3cc(c2)CSC[C@H](NC(=O)[C@H](CCCCNC(=N)N)NC(=O)[C@H](Cc2ccc(O)cc2)NC(=O)C2CCN2C(=O)[C@H](Cc2ccccc2)NC(=O)[C@H](CO)NC1=O)C(=O)N[C@@H](CC(C)C)C(=O)N[C@@H](Cc1cnc[nH]1)C(=O)N[C@@H](CCC(N)=O)C(=O)N[C@@H](CC(=O)O)C(=O)N[C@@H](CC(C)C)C(=O)N[C@H](C(=O)O)CSC3 (stereo partly drawn) (Ac-CSF[ξAze]Y[hArg]CLHQDLC-OH; linker 1-7-13 via TBMB)

From ChEMBL document CHEMBL4033799, “Stable and Long-Lasting, Novel Bicyclic Peptide Plasma Kallikrein Inhibitors for the Treatment of Diabetic Macular Edema” (J Med Chem, 2018)
